Source: PubChem BioAssay (Sanford-Burnham Center for Chemical Genomics)
Diaphorase inh = diaphorase inhibitors and chemical oxidizers, primary screen, counter-screen for diaphorase-coupled primary assays, biochemical, uHTS, resorufin fluorescence. diaphorase resazurin-to-resorufin fluorescence, NADH, 16 min; bacterial (C. kluyveri) enzyme, not human. inhibition, % at 20 µM. 190,000 tested, 0.69% active;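 active means primary screen inhibition at 20 µM above a set limit, cut at about 50% in these data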;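 further: plate controls were DMSO with full reaction for no effect and wells lacking NADH for full effect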
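controls = No-NADH positive control and DMSO neutral control | system = Clostridium kluyveri diaphorase enzyme | timing = reaction incubation of 16 min at room temperature | signal = resorufin fluorescence 544/590 nm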
PMI act satM6P = human PMI activators, high substrate, primary screen, biochemical, fluorescence intensity, near-saturating mannose 6-phosphate; Mannose-6-phosphate isomerase (Homo sapiens), P34949; coupled PMI enzyme assay, resazurin fluorescence, 20 min; active compounds read high; 1 = untreated enzyme, 0 = substrate-free blank; activation factor at 20 µM; 190,000 tested, 0.34% active;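 active means activation factor of 2 or more at 20 µM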
Target sequence (P34949 whole entry, looked up): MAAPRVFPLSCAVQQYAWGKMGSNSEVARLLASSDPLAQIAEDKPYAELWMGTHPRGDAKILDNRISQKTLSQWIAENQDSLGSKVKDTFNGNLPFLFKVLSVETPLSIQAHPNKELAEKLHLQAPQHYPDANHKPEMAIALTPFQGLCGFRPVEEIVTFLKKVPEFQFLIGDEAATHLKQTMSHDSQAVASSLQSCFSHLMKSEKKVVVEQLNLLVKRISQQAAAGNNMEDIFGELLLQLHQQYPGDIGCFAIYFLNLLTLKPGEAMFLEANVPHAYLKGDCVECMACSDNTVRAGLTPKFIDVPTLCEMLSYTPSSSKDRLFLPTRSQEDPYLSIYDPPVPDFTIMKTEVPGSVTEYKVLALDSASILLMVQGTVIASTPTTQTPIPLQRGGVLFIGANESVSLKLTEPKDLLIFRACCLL
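Test system: human phosphomannose isomerase with PGI, G6PDH, diaphorase coupling enzymes; Amount: PMI at 15 ng/mL final; Reagent: Mannose-6-phosphate 1.0 mM (near-saturating) plus 0.22 mM NADP+; Timing: 20 min, room temperature; Technique: resorufin fluorescence at Ex 544/Em 590 nm; Dosing: 20 µM single dose.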
G6PDH CS = L. mesenteroides G6PDH inhibitors, counter-screen for G6PDH-coupled screening assays, biochemical, Leuconostoc mesenteroides enzyme. inhibition, % at 5 µM. AID 1020, 2008. glucose-6-phosphate dehydrogenase [Leuconostoc mesenteroides]. 200,000 tested, 0.12% active. Purified L. mesenteroides G6PDH, diaphorase/resazurin coupled fluorescence, 45 min; in the data active means inhibition above about 50%
Diaphorase act = compounds boosting diaphorase resazurin reduction – biochemical, uHTS, resorufin fluorescence, counter-screen for diaphorase-coupled primary assays, primary screen; 190,000 tested, 0.005% active; Diaphorase/resazurin coupled assay, 16 min; active compounds read high; 1 = vehicle wells, 0 = NADH-free wells; activation factor at 20 µM; AID 1229, 2008;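 active means diaphorase activity raised at least twofold by the compound at 20 µM; inactive means activation factor below 2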
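System – purified diaphorase enzyme from Clostridium kluyveri · Input – enzyme 0.07 U/mL final · Also added – final NADH 0.114 mM, resazurin 0.1 mM · Measured by – fluorescence of resorufin, 544 nm excitation, 590 nm emission · Timing – 16 min enzyme reaction, ambient temperature · Measure – resorufin increase flagging diaphorase activators or reducers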
PMI activator = activators of human PMI, primary screen, biochemical, fluorescence intensity, near-Km mannose 6-phosphate | Mannose-6-phosphate isomerase (Homo sapiens), P34949 | purified human PMI, coupled resazurin fluorescence, 20 min; active compounds read high; 1 = vehicle control, 0 substrate-free wells | activation factor at 20 µM | 190,000 tested, 0.005% active | AID 1214, 2008;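 active means activation factor of 2 or more at 20 µM, relative to plate controls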
* marks the source's active call; other numbers are inactive results. The list is not random: actives were taken first. Their share in the collection is about 1.1%.

SMILES	Diaphorase inh	PMI act satM6P	G6PDH CS	Diaphorase act	PMI activator
Cc1ccccc1C(=O)/C(C#N)=N/Nc1c(C)n(C)n(-c2ccccc2)c1=O	16	1.9	-4	0.8	1.3
CC(C)COCc1ccc(O)c2ncccc12	55*	0.9	25	0.4	0.7
COc1cc(/C=N/Nc2ccc(Cl)c(C(=O)O)c2)ccc1OC(=O)c1cccs1	28	2.4*	-5	0.7	1.6
Cc1ccccc1N=Cc1cccc(O)c1O	83*	0.3	52*	0.2	0.3
Oc1ccc(COCc2ccccc2)c2cccnc12	40	0.5	17	0.6	0.5
CCOc1cc(/C=N/Nc2ccccc2Cl)ccc1OCC(=O)O	-2	3.1*	-3	1	1.9
CCCn1ncc([C@@H]2C[C@H]3CN(Cc4cccc(Cl)c4)C(=O)[C@]34CCCN24)c1C	60*	0.9	3	0.4	1
Cc1occc1-c1nnc(SCC(=O)Nc2ccccn2)o1	2	1.1	1	1	1.1
CCOC(=O)c1c(-c2ccccc2Cl)csc1NC(=O)c1cc(S(=O)(=O)N2CCOCC2)ccc1C	23	0.8	2	0.8	0.9
CCOC(=O)C1(Cc2ccccc2C)CCCN(Cc2cc(OC)c(O)c(OC)c2)C1 (stereo unspecified)	12	0.3	59*	0.9	0.8
CCn1c2ccccc2c(=O)c2ccccc21	9	1	4	0.9	1
Cc1ccc(NC(=O)COC(=O)c2cccc3c(=O)c(C)c(-c4ccccc4)oc23)cc1	3	1.1	-1	1	1
Cc1ccc(O)c(C=Nc2ccc3[nH]ncc3c2)c1	61*	0.4	34	0.4	0.5
COCCNCC(=O)Nc1nc(C)cs1	21	1	7	0.8	0.8
CC(=O)c1sc2nc(-c3cccs3)ccc2c1N	12	2.1*	4	0.9	1.7
CCN/N=C(\Cc1nc2ccccc2[nH]1)c1ccccc1	11	0.9	-6	0.9	1
Cc1nc2ccccc2n1CCc1nc2c3ccccc3nc(=S)n2[nH]1	89*	1	-1	0.1	1
Cc1[nH]c2ccccc2c1C(=O)CSc1nc2ccccc2c(=O)n1CCCN1CCOCC1	5	1	-2	0.9	0.9
CC(C)[C@@H]1NC(=O)c2cc([N+](=O)[O-])cc(F)c2NCCC[C@@H](C(N)=O)NC(=O)[C@H](CO)NC1=O	4	1	-4	1	1
O=C(CN1CCN(CC(=O)c2ccc(F)cc2)CC1)Nc1ccccc1Cl	11	2.2*	0	0.9	1.4
Cc1ccccc1NC(=S)N(Cc1cccnc1)Cc1ccccc1Cl	14	1	-2	0.9	1
CN(C)CC(O)CN1C(=O)N(CN2C(=O)N(CC(O)CN(C)C)C(=O)C2(C)C)C(C)(C)C1=O (stereo unspecified)	1	1	10	1	1
O=C(N=Nc1ccc(NOC(=O)c2ccccc2Br)cc1)c1ccccc1O	65*	0.3	-2	0.4	0.7
Cc1ccc(S(=O)(=O)N/N=C\c2ccc(C)o2)cc1	7	1	-6	0.9	1.1
CCN(CC)Cc1cc(O)c(CN(CC)CC)cc1O	53*	0.5	57*	0.5	0.7
SMILES	Diaphorase inh	PMI act satM6P	G6PDH CS	Diaphorase act	PMI activator
O=C(Nc1ccnc(-c2cccnc2)n1)c1cccs1	-1	0.9	6	1	1
O=C(CS(=O)(=O)c1cn(Cc2ccc(F)cc2)c2ccccc12)N1CCOCC1	69*	1	8	0.3	1
NC(=O)CC1Nc2cccc3cccc(c23)NC1=O (stereo unspecified)	56*	0.7	-19	0.4	0.8
Cc1cccc(C)c1N1CCN(C(=O)Cn2cncn2)CC1	4	1.3	4	1	1.4
O=C(COc1ccccc1)NC1CCSC1=O (stereo unspecified)	-24	1.1	8	1.2	1
Cc1ccc(NC2=C(N3CCCCC3)C(=O)c3ccccc3C2=O)cc1	12	0.9	56*	0.9	1.1
COc1ccc(-n2c(=S)[nH]c3c(oc4ccccc43)c2=O)cc1	68*	1.1	4	0.3	1.1
CC(=O)c1c(NC(=O)c2ccccc2)[nH]c(-c2ccccc2)nc1=S	67*	1.1	-2	0.3	1.1
CCCCNC(=O)c1sc(=S)n2c1[nH]c(=O)c1ccccc12	67*	0.9	4	0.3	0.8
O=[N+]([O-])c1ccc(Cl)c2c1C1C=CCC1C(c1ccccn1)N2 (stereo unspecified)	41	0.6	6	0.6	1.2
O=C(/C=C/c1ccco1)Nc1cccc2cccnc12	63*	0.7	-8	0.4	1.1
CCOc1ccc(NC(=O)C(c2ccccn2)N(C(=O)CCl)c2ccc(OCC)cc2)cc1 (stereo unspecified)	54*	0.8	8	0.5	0.6
CC(=O)NC(=S)c1c(N)n(Cc2ccccc2)c(=O)n(C)c1=O	42	0.9	-2	0.6	1
O=C(O)c1cccc(NC2=C(Cl)C(=O)c3ccccc3C2=O)c1	25	0.6	52*	0.8	1.1
O=C(CSc1ccc(-c2ccccn2)nn1)c1ccc(F)cc1	58*	0.4	-3	0.4	0.4
COc1cccc(CNc2ccccc2O)c1OCc1ccccc1F	22	0.6	24	0.8	0.9
Cc1c(Cl)cccc1NC(=S)NC1CCN(C(C)C)CC1	5	1	0	1	1
Cc1ccc(S(=O)(=O)NNc2ccccc2)c(C)c1	3	2.7*	8	1	1.7
